In ChEMBL document CHEMBL2146456, “Identification and characterization of GABA(A) receptor modulatory diterpenes from Biota orientalis that decrease locomotor activity in mice” (J Nat Prod, 2011):
Calls of active or inactive are those of the source. The rule behind the calls is not given here.

Key:
[1] = (§1) Allosteric modulation of gamma-aminobutyric acid receptor A alpha1beta2gamma2S expressed in Xenopus oocytes assessed as potentiation of GABA-mediated chloride current by voltage clamp analysis; assay type: cell-based; conditions: Oocyte
Outline: (§2)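 Oocytes were injected with α1β2γ2S, α1β3γ2S, α2β2γ2S, α3β2γ2S or α5β2γ2S cRNAs at a 1:1:10 ratio. Two-electrode voltage clamp was run 1–5 days post-injection in HEPES-buffered saline at pH 7.4. Compounds in GABA EC5–10 (3–10 μM) were given by automated fast perfusion: screening at 10 and 100 μM (n = 2), otherwise concentration series. Potentiation = I(GABA+Comp)/IGABA − 1, with nonlinear regression fits.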

[2] = tested on: Oocyte; experiment: Allosteric modulation of gamma-aminobutyric acid receptor A alpha1beta2gamma2S expressed in Xenopus oocytes assessed as potentiation of GABA-mediated chloride current at 0.1 to 500 uM by voltage clamp analysis relative to control; assay type: cell-based
Outline: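 Two-electrode voltage clamp on Xenopus oocytes injected with α1, β2, γ2S cRNA at a 1:1:10 ratio, recorded on days 1–5 at a holding potential of […]. Bath: 90 mM NaCl, 1 mM KCl, 1 mM MgCl2, 1 mM CaCl2, 5 mM HEPES pH 7.4. Compound was co-applied by fast perfusion with GABA EC5-10 (typically 3–10 μM). Potentiation was calculated as I(GABA+Comp)/IGABA − 1, and concentration-response curves were fitted by nonlinear regression.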

[3] = tested on: Oocyte; experiment: (§3) Allosteric modulation of gamma-aminobutyric acid receptor A alpha2beta2gamma2S expressed in Xenopus oocytes assessed as potentiation of GABA-mediated chloride current by voltage clamp analysis; assay type: cell-based; outline: as §2
[4] = as §3; assay type: cell-based; conditions: Oocyte; outline: as §2
[5] = tested on: Oocyte; experiment: Allosteric modulation of gamma-aminobutyric acid receptor A alpha1beta2gamma2S expressed in Xenopus oocytes assessed as potentiation of GABA-mediated chloride current at 500 uM by voltage clamp analysis relative to control; assay type: cell-based; outline: as §2
[6] = tested on: Oocyte; experiment: Allosteric modulation of gamma-aminobutyric acid receptor A alpha2beta2gamma2S expressed in Xenopus oocytes assessed as potentiation of GABA-mediated chloride current at 0.1 to 500 uM by voltage clamp analysis relative to control; assay type: cell-based; outline: as §2
[7] = tested on: Oocyte; experiment: Agonist activity at gamma-aminobutyric acid receptor A alpha3beta2gamma2S expressed in Xenopus oocytes assessed as potentiation of GABA-mediated chloride current by voltage clamp analysis; assay type: functional, cell-based; outline: as §2
[8] = tested on: Oocyte; experiment: Agonist activity at gamma-aminobutyric acid receptor A alpha1beta1gamma2S expressed in Xenopus oocytes assessed as potentiation of GABA-mediated chloride current at 300 uM by voltage clamp analysis; assay type: functional, cell-based
Outline: (§4)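 α1β1γ2S cRNAs (3:1:10) injected into Xenopus oocytes and recorded 1–5 days later by two-microelectrode voltage clamp. Bath was 90 mM NaCl, 1 mM KCl, 1 mM MgCl2, 1 mM CaCl2, 5 mM HEPES, pH 7.4. Compound was co-applied by fast perfusion with GABA at EC5–10 (3–10 μM). Enhancement = I(GABA+Comp)/IGABA − 1. Concentration-response curves fitted by nonlinear regression.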

[9] = tested on: Oocyte; experiment: Allosteric modulation of gamma-aminobutyric acid receptor A alpha5beta2gamma2S expressed in Xenopus oocytes assessed as potentiation of GABA-mediated chloride current at 0.1 to 500 uM by voltage clamp analysis relative to control; assay type: cell-based; outline: as §2
[10] = target: T1, GABA-A receptor; GABA-A site (alpha1/beta2 interface) (Homo sapiens) (UniProt P14867+P47870); experiment: Allosteric modulation of gamma-aminobutyric acid receptor A alpha1beta2 expressed in Xenopus oocytes assessed as potentiation of GABA-mediated chloride current at 100 uM by voltage clamp analysis; assay type: cell-based; conditions: Oocyte
[11] = tested on: Oocyte; experiment: Agonist activity at gamma-aminobutyric acid receptor A alpha1beta2gamma2S expressed in Xenopus oocytes assessed as potentiation of GABA-mediated chloride current by voltage clamp analysis; assay type: functional, cell-based; outline: as §2
[12] = tested on: Oocyte; experiment: Allosteric modulation of gamma-aminobutyric acid receptor A alpha1beta2gamma2S expressed in Xenopus oocytes assessed as potentiation of GABA-mediated chloride current at 100 uM by voltage clamp analysis; assay type: cell-based; outline: as §2
[13] = tested on: Oocyte; experiment: Allosteric modulation of gamma-aminobutyric acid receptor A alpha1beta3gamma2S expressed in Xenopus oocytes assessed as potentiation of GABA-mediated chloride current at 0.1 to 500 uM by voltage clamp analysis relative to control; assay type: cell-based; outline: as §2
[14] = tested on: Oocyte; experiment: Agonist activity at gamma-aminobutyric acid receptor A alpha2beta2gamma2S expressed in Xenopus oocytes assessed as potentiation of GABA-mediated chloride current by voltage clamp analysis; assay type: functional, cell-based; outline: as §2
[15] = tested on: Oocyte; experiment: (§5) Allosteric modulation of gamma-aminobutyric acid receptor A alpha5beta2gamma2S expressed in Xenopus oocytes assessed as potentiation of GABA-mediated chloride current by voltage clamp analysis relative to control; assay type: cell-based; outline: as §2
[16] = as §5; assay type: cell-based; conditions: Oocyte; outline: as §2
[17] = tested on: Oocyte; experiment: Allosteric modulation of gamma-aminobutyric acid receptor A alpha1beta2gamma2S expressed in Xenopus oocytes assessed as potentiation of GABA-mediated chloride current at 30 uM by voltage clamp analysis; assay type: cell-based; outline: as §2
[18] = tested on: Oocyte; experiment: Agonist activity at gamma-aminobutyric acid receptor A alpha5beta2gamma2S expressed in Xenopus oocytes assessed as potentiation of GABA-mediated chloride current by voltage clamp analysis; assay type: functional, cell-based; outline: as §2
[19] = tested on: Oocyte; experiment: Agonist activity at gamma-aminobutyric acid receptor A alpha1beta3gamma2S expressed in Xenopus oocytes assessed as potentiation of GABA-mediated chloride current by voltage clamp analysis; assay type: functional, cell-based; outline: as §2
[20] = tested on: Oocyte; experiment: (§6) Allosteric modulation of gamma-aminobutyric acid receptor A alpha1beta3gamma2S expressed in Xenopus oocytes assessed as potentiation of GABA-mediated chloride current by voltage clamp analysis; assay type: cell-based; outline: as §2
[21] = as §6; assay type: cell-based; conditions: Oocyte; outline: as §2
[22] = tested on: Oocyte; experiment: Allosteric modulation of gamma-aminobutyric acid receptor A alpha3beta2gamma2S expressed in Xenopus oocytes assessed as potentiation of GABA-mediated chloride current at 0.1 to 500 uM by voltage clamp analysis relative to control; assay type: cell-based; outline: as §2
[23] = tested on: Oocyte; experiment: (§7) Allosteric modulation of gamma-aminobutyric acid receptor A alpha1beta1gamma2S expressed in Xenopus oocytes assessed as potentiation of GABA-mediated chloride current by voltage clamp analysis; assay type: cell-based; outline: as §4
[24] = as §7; assay type: cell-based; conditions: Oocyte; outline: as §4
[25] = target: T1, GABA-A receptor; GABA-A site (alpha1/beta2 interface) (Homo sapiens); experiment: Allosteric modulation of gamma-aminobutyric acid receptor A alpha1beta2 expressed in Xenopus oocytes assessed as potentiation of GABA-mediated chloride current at 30 uM by voltage clamp analysis; assay type: cell-based; conditions: Oocyte
[26] = tested on: Oocyte; experiment: Allosteric modulation of gamma-aminobutyric acid receptor A alpha1beta1gamma2S expressed in Xenopus oocytes assessed as potentiation of GABA-mediated chloride current at 0.1 to 500 uM by voltage clamp analysis relative to control; assay type: cell-based; outline: as §4
[27] = tested on: Oocyte; experiment: (§8) Allosteric modulation of gamma-aminobutyric acid receptor A alpha3beta2gamma2S expressed in Xenopus oocytes assessed as potentiation of GABA-mediated chloride current by voltage clamp analysis; assay type: cell-based; outline: as §2
[28] = as §8; assay type: cell-based; conditions: Oocyte; outline: as §2
[29] = tested on: Oocyte; experiment: as §1; assay type: cell-based; outline: as §2
[30] = tested on: Oocyte; experiment: Ratio of isopimaric acid Imax to compound Imax for gamma-aminobutyric acid receptor A alpha1beta1gamma2S expressed in Xenopus oocytes assessed as potentiation of GABA-mediated chloride current at 0.1 to 500 uM by voltage clamp analysis; assay type: cell-based
[31] = tested on: Oocyte; experiment: Ratio of isopimaric acid EC50 to compound EC50 for gamma-aminobutyric acid receptor A alpha5beta2gamma2S expressed in Xenopus oocytes assessed as potentiation of GABA-mediated chloride current by voltage clamp analysis; assay type: cell-based
[32] = tested on: Oocyte; experiment: Ratio of isopimaric acid Imax to compound Imax for gamma-aminobutyric acid receptor A alpha1beta3gamma2S expressed in Xenopus oocytes assessed as potentiation of GABA-mediated chloride current at 0.1 to 500 uM by voltage clamp analysis; assay type: cell-based
[33] = tested on: Oocyte; experiment: Ratio of isopimaric acid Imax to compound Imax for gamma-aminobutyric acid receptor A alpha2beta2gamma2S expressed in Xenopus oocytes assessed as potentiation of GABA-mediated chloride current at 0.1 to 500 uM by voltage clamp analysis; assay type: cell-based
[34] = tested on: Oocyte; experiment: Ratio of isopimaric acid EC50 to compound EC50 for gamma-aminobutyric acid receptor A alpha1beta2gamma2S expressed in Xenopus oocytes assessed as potentiation of GABA-mediated chloride current by voltage clamp analysis; assay type: cell-based
[35] = tested on: Mus musculus; experiment: Anxiolytic activity in C57Bl/6N mouse assessed as ambulation distance at 3 mg/kg, ip measured after 30 mins by open field test ( Rvb = 31.8 +/- 1.7 m); assay type: functional; conditions: route intraperitoneal
[36] = tested on: Oocyte; experiment: Ratio of isopimaric acid EC50 to compound EC50 for gamma-aminobutyric acid receptor A alpha1beta3gamma2S expressed in Xenopus oocytes assessed as potentiation of GABA-mediated chloride current by voltage clamp analysis; assay type: cell-based
[37] = tested on: Oocyte; experiment: Ratio of isopimaric acid EC50 to compound EC50 for gamma-aminobutyric acid receptor A alpha3beta2gamma2S expressed in Xenopus oocytes assessed as potentiation of GABA-mediated chloride current by voltage clamp analysis; assay type: cell-based
[38] = tested on: Oocyte; experiment: Ratio of isopimaric acid EC50 to compound EC50 for gamma-aminobutyric acid receptor A alpha2beta2gamma2S expressed in Xenopus oocytes assessed as potentiation of GABA-mediated chloride current by voltage clamp analysis; assay type: cell-based
[39] = tested on: Oocyte; experiment: Ratio of isopimaric acid Imax to compound Imax for gamma-aminobutyric acid receptor A alpha5beta2gamma2S expressed in Xenopus oocytes assessed as potentiation of GABA-mediated chloride current at 0.1 to 500 uM by voltage clamp analysis; assay type: cell-based
[40] = tested on: Mus musculus; experiment: Anxiolytic activity in C57Bl/6N mouse assessed as ambulation distance at 30 mg/kg, ip measured after 30 mins by open field test ( Rvb = 31.8 +/- 1.7 m); assay type: functional; conditions: route intraperitoneal
[41] = tested on: Oocyte; experiment: Ratio of isopimaric acid Imax to compound Imax for gamma-aminobutyric acid receptor A alpha1beta2gamma2S expressed in Xenopus oocytes assessed as potentiation of GABA-mediated chloride current at 0.1 to 500 uM by voltage clamp analysis; assay type: cell-based
[42] = tested on: Oocyte; experiment: Ratio of isopimaric acid Imax to compound Imax for gamma-aminobutyric acid receptor A alpha3beta2gamma2S expressed in Xenopus oocytes assessed as potentiation of GABA-mediated chloride current at 0.1 to 500 uM by voltage clamp analysis; assay type: cell-based
[43] = tested on: Oocyte; experiment: Ratio of isopimaric acid EC50 to compound EC50 for gamma-aminobutyric acid receptor A alpha1beta1gamma2S expressed in Xenopus oocytes assessed as potentiation of GABA-mediated chloride current by voltage clamp analysis; assay type: cell-based

## CCc1cc2c(s1)N(C)C(=O)CN=C2c1ccccc1Cl [CLOTIAZEPAM]
[1]
  EC50: 0.184 µM
[2]
  Imax: 260%

## C=C[C@@]1(C)CC[C@H]2C(=CC[C@@H]3[C@]2(C)CCC[C@@]3(C)C(=O)O)C1 [ISOPIMARIC ACID]
[3]
  Activity: Dose-dependent effect
[4]
  EC50: 365 µM
[5]
  Imax: 425%
[6]
  Imax: 1030%
[7]
  Activity: inactive
[8]
  Activity: inactive
[9]
  Imax: 472%
[10]
  Activity: Active
[11]
  Activity: inactive
[12]
  Activity: Active
[13]
  Imax: 476%
[14]
  Activity: inactive
[15]
  Activity: Dose-dependent effect
[16]
  EC50: 317 µM
[17]
  Activity: Active
[18]
  Activity: inactive
[19]
  Activity: inactive
[20]
  Activity: Dose-dependent effect
[21]
  EC50: 257 µM
[22]
  Imax: 1070%
[23]
  Activity: Dose-dependent effect
[24]
  EC50: 290 µM
[25]
  Activity: Active
[26]
  Imax: 716%
[27]
  Activity: Dose-dependent effect
[28]
  EC50: 724 µM
[29]
  Activity: Dose-dependent effect
[1]
  EC50: 142 µM

## Cc1ncc2n1-c1ccc(Cl)cc1C(c1ccccc1F)=NC2 [MIDAZOLAM]
[1]
  EC50: 0.143 µM
[2]
  Imax: 342%

## C=C[C@]1(C)C=C2CC[C@@H]3[C@](C)(CCC[C@@]3(C)C(=O)O)[C@H]2CC1 [SANDARACOPIMARIC ACID]
[3]
  Activity: Dose-dependent effect
[4]
  EC50: 31.2 µM
[30]
  Ratio: 1.43
[31]
  Ratio EC50: 7.79
[32]
  Ratio: 0.92
[33]
  Ratio: 0.94
[34]
  Ratio EC50: 4.25
[35]
  Activity: 25.1 m
[6]
  Imax: 1090%
[7]
  Activity: inactive
[8]
  Activity: inactive
[9]
  Imax: 513%
[36]
  Ratio EC50: 10.3
[10]
  Activity: Active
[11]
  Activity: inactive
[12]
  Activity: Active
[13]
  Imax: 520%
[37]
  Ratio EC50: 12.8
[38]
  Ratio EC50: 11.7
[14]
  Activity: inactive
[15]
  Activity: Dose-dependent effect
[16]
  EC50: 40.7 µM
[17]
  Activity: Active
[18]
  Activity: inactive
[39]
  Ratio: 0.92
[19]
  Activity: inactive
[40]
  Activity: 22.3 m
[20]
  Activity: Dose-dependent effect
[21]
  EC50: 24.9 µM
[41]
  Ratio: 0.5
[22]
  Imax: 1100%
[23]
  Activity: Dose-dependent effect
[24]
  EC50: 48.1 µM
[25]
  Activity: Active
[26]
  Imax: 502%
[42]
  Ratio: 0.98
[27]
  Activity: Dose-dependent effect
[28]
  EC50: 56.6 µM
[29]
  Activity: Dose-dependent effect
[1]
  EC50: 33.3 µM
[43]
  Ratio EC50: 6.02
[2]
  Imax: 856%

## Cc1nnc2n1-c1ccc(Cl)cc1C(c1ccccc1Cl)=NC2 [TRIAZOLAM]
[1]
  EC50: 0.022 µM
[2]
  Imax: 253%
